Test results published in PubChem BioAssay.
Records with an inconclusive call do not appear.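 Rule for the calls, unless noted: active = RAM network inhibition above 8.4% in each of two replicates, 3 SD over the compound average; inconclusive = above 8.4% inhibition in only one replicate; inactive = 8.4% inhibition or less in each replicate.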

Key:
[1] = S. cerevisiae growth inhibition in permissive medium (OD615), pilot counter-assay for S. cerevisiae lifespan shortening project, permissive growth control (AID 705;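 active = growth inhibition above 25% in both replicates, a cutoff set 3 SD above the mean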); details: OD615, 24 h, at 10 µM, stronger effect = higher value
How it was run: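 System: Engineered DeaD yeast | Buffer or medium: SC raffinose/galactose permissive medium | Doses: 10 µM single dose, 0.25% DMSO | Times: 24 h exposure, 30 °C | Measured by: OD615 turbidity read | Read-out: Yeast growth inhibition indicated by reduced 24 h OD615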

[2] = S. cerevisiae growth inhibition in restrictive medium, OD615, pilot screen, restrictive growth control, yeast lifespan reduction project (AID 706;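 active = growth inhibition above a set limit, 3 SD over mean compound inhibition, in both replicates, cut at about 43% in these data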;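 note: modified DeaD lifespan yeast strain shifted to restrictive glucose medium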); details: OD615, 48 h, at 10 µM, stronger effect = higher value
How it was run: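 Assay system: engineered S. cerevisiae DeaD strain; Buffer or medium: CSMM-D glucose medium; Dosing: 10 µM compound, 0.25% DMSO; Times: cell pre-growth 4 h, compound exposure 48 h, 30 °C; Detection: absorbance (optical density) measured at 615 nm.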

[3] = doxorubicin toxicity protection in MRP-1 cells – H69AR cells, CellTiter-Glo, duplicate, MRP-1 activator project, pilot screen (AID 807;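 active = viability increase at or above a cutoff of the median across tested compounds plus 3 SD, cut at about 8.5% in these data, passing the limit was not always enough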;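 note: compound pretreatment 18-22 h then 72 h combined with doxorubicin; 0% = doxorubicin alone and 100% = vehicle without doxorubicin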); details: H69AR viability with doxorubicin, CellTiter-Glo luminescence; at 10 µM; stronger effect = higher value
[4] = viability of HCT116 without oncogenic beta-catenin – human colon tumor cells, pilot screen (AID 823;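 active = cell viability at or below a set limit in both duplicate runs, the limit being the all-compound median minus 4 SD, cut at about 23% in these data, passing the limit was not always enough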;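 note: 0% = wells killed by 20 µM Hyamine and 100% = untreated DMSO cell wells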); details: HCT116 beta-catenin knockout viability, CellTiter-Glo, 60 h; at 10 µM; stronger effect = lower value
[5] = viability of PTEN-null HCT116 cells – cell-based, HCT116 clonal line, CellTiter-Glo, pilot screen (AID 824;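 active = viability at or below 27.92% in each of two runs, the all-compound median minus 4 SD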;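 note: 0% = 20 µM Hyamine control and 100% = vehicle cell control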); details: HCT116 PTEN-deleted viability, 60 h, at 10 µM, stronger effect = lower value
[6] = RAM pathway blockade in budding yeast – dse1pr::URA3 reporter, 5-FOA selection, pilot screen (AID 869;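 active = inhibition over a set limit, the all-compound mean plus 3 SD, in both replicate runs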;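 note: 0% = DMSO wells with no growth and 100% = 10 µM 1-NA-PP1 with full growth; RAM network block rescues cells from 5-FOA so hits raise OD615 growth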); details: S. cerevisiae dse1pr::URA3 5-FOA growth, OD615, 2 d; at 10 µM; stronger effect = higher value; strain carries analog-sensitive mutant Cbk1 kinase
[7] = RAM signaling pathway blockade in yeast – S. cerevisiae, Pdr1DBD-CYC8 efflux-inhibited sensitized strain, primary screen (AID 1298);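 note: 0% = DMSO untreated cells without growth and 100% = 10 µM 1-NA-PP1 full growth; higher means more yeast growth rescued from 5-FOA killing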; details: S. cerevisiae cbk1-as DSE1-URA3 strain, 5-FOA growth OD615, 2 d; at 50 µM; stronger effect = higher value

Cc1sc2nc(SC(C)C)nc(N)c2c1C
inactive: growth inhibition [1] 6.53% | growth inhibition [2] 7.72% | viability increase [3] 0.28% | viability [4] 103% | viability [5] 104% | inhibition [6] 1.69% | RAM network inhibition [7] 4.8%

Cn1c(Cn2c(=O)sc3ccccc32)nnc1SCC(=O)N1CCN(c2ccccc2)CC1
inactive: growth inhibition [1] 0.845% | growth inhibition [2] 24.3% | viability increase [3] -0.95% | viability [4] 100% | viability [5] 96.6% | inhibition [6] 0.04% | RAM network inhibition [7] 3.66%

O=C(Cn1cnc2c(cnn2-c2ccc(F)cc2)c1=O)NCCc1ccccc1
inactive: growth inhibition [1] -1.94% | growth inhibition [2] -1.9% | viability increase [3] 1.69% | viability [4] 97.6% | viability [5] 95.7% | inhibition [6] 3.04% | RAM network inhibition [7] 6.6%

COc1cc(NC(=O)c2cc(-c3cccc(O)c3)on2)cc(OC)c1OC
inactive: growth inhibition [1] -13.9% | growth inhibition [2] 3.45% | viability increase [3] -6.05% | viability [4] 89.8% | viability [5] 75.3% | inhibition [6] 4.79% | RAM network inhibition [7] 6.05%

CC1CCCC(NC(=O)CN(C)S(=O)(=O)c2cccc3cccnc23)C1C (stereo not given)
inactive: growth inhibition [1] -10.9% | growth inhibition [2] -18.7% | viability increase [3] -3.62% | viability [4] 98.7% | viability [5] 88.4% | inhibition [6] 0.34% | RAM network inhibition [7] 3.61%

O=C(c1ccc2nc(N3CCOCC3)sc2c1)N1CCN(C(=O)c2ccco2)CC1
inactive: growth inhibition [1] -4.29% | growth inhibition [2] 2.97% | viability increase [3] -1.45% | viability [4] 105% | viability [5] 95.8% | inhibition [6] 0.86% | RAM network inhibition [7] 3.05%

CCCCCn1c(SC(C)C(C)=O)nc2c1c(=O)[nH]c(=O)n2C (stereo not given)
inactive: growth inhibition [1] -25.6% | growth inhibition [2] -33.8% | viability increase [3] -0.88% | viability [4] 94.4% | viability [5] 88% | inhibition [6] 2.36% | RAM network inhibition [7] 2.16%

COc1ccc(C)cc1NC(=O)CN1C(=O)c2ccccc2S1(=O)=O
inactive: growth inhibition [1] 6.31% | growth inhibition [2] 10.8% | viability increase [3] -2.12% | viability [4] 102% | viability [5] 94.4% | inhibition [6] 3.04% | RAM network inhibition [7] 4.58%

COc1cccc(C2N(c3ccc(Cl)cc3)C(=O)C3CCCN32)c1 (stereo not given)
inactive: growth inhibition [1] -5.56% | growth inhibition [2] 1.89% | viability increase [3] 0.15% | viability [4] 97.5% | viability [5] 94.5% | inhibition [6] 1.04% | RAM network inhibition [7] 0%

CCOC(=O)c1ccccc1NC(=O)CC1SC(=NC)N(C)C1=O (stereo not given)
inactive: growth inhibition [1] -10.3% | growth inhibition [2] -22.9% | viability increase [3] -2% | viability [4] 102% | viability [5] 96.2% | inhibition [6] 2.04% | RAM network inhibition [7] 4.34%

O=C(O)CCC(=O)NCc1ccc2[nH]c3c(c2c1)CCCC3
inactive: growth inhibition [1] -13.2% | growth inhibition [2] 3.53% | viability increase [3] 0.95% | viability [4] 101% | viability [5] 96.5% | inhibition [6] 1.51% | RAM network inhibition [7] 4.69%

O=C(Nc1nc(-c2cc3ccccc3oc2=O)cs1)c1ccco1
inactive: growth inhibition [1] -17.5% | growth inhibition [2] -10.9% | viability increase [3] -1.98% | viability [4] 102% | viability [5] 100% | inhibition [6] 1.57% | RAM network inhibition [7] 3.32%

CC12C(=O)N(c3ccccn3)C(=O)C1C1C=CC2C1 (stereo not given)
inactive: growth inhibition [1] -13.3% | growth inhibition [2] -4.06% | viability increase [3] -0.78% | viability [4] 96.6% | viability [5] 92% | inhibition [6] 1.26% | RAM network inhibition [7] 1.11%

COC(=O)c1ccc(C2c3c(n[nH]c3C)C(=O)N2c2ccc(C)cc2)cc1 (stereo not given)
inactive: growth inhibition [1] 10.6% | growth inhibition [2] -0.115% | viability increase [3] 0.79% | viability [4] 70.6% | viability [5] 86.4% | inhibition [6] 0.34% | RAM network inhibition [7] 0.36%

O=C(Cc1ccccc1)NCCn1ccc2ccccc21
inactive: growth inhibition [1] -10.7% | growth inhibition [2] -13.2% | viability increase [3] -1.79% | viability [4] 94.6% | viability [5] 88.8% | inhibition [6] 0.01% | RAM network inhibition [7] 3.55%
